Experimental findings from ChEMBL document CHEMBL1687733, “Topoisomerase I gene mutations at F270 in the large subunit and N184 in the small subunit contribute to the resistance mechanism of the unicellular parasite Leishmania donovani towards 3,3'-diindolylmethane” (Antimicrob Agents Chemother, 2009) are described below.

In experiment [1] the test system is T1, DNA topoisomerase I (Leishmania donovani (strain BPK282A1)), E9BRC0 [K430N].
T1 sequence (whole entry): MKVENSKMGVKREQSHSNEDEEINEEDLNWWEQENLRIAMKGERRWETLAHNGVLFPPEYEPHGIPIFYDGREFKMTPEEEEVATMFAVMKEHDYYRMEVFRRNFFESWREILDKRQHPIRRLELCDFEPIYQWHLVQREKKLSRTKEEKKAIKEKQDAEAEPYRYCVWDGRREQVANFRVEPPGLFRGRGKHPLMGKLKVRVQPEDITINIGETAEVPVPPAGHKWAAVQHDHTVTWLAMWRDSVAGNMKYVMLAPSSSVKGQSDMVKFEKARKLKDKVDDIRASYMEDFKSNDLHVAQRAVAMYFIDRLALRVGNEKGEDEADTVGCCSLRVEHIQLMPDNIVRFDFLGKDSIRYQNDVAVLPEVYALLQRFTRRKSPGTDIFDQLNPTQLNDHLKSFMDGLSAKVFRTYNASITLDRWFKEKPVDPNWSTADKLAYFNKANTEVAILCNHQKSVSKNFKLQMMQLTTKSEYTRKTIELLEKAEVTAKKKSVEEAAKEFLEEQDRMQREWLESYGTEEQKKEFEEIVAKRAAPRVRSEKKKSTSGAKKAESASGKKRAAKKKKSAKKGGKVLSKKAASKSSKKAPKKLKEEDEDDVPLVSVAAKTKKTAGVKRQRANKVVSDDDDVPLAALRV
Description: Effect on recombinant drug-resistant Leishmania donovani LdDR50 topoisomerase 1b large subunit K430N mutant-mediated cleavage of 25-mer duplex oligonucleotide at 20 uM after 30 mins by PAGE analysis. The method in brief:
(§1)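 5′-32P-labelled 25-mer duplex (10 nM) incubated with reconstituted mutant enzyme (0.2 μM, 20-fold molar excess) and DIM 5–20 μM for 30 min (Methods 37°C; legend 23°C). Stopped with SDS, trypsin-treated, resolved on 12% denaturing polyacrylamide-urea gel; cleaved 12-mer detected by autoradiography.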

Experiment [2] relates to Leishmania donovani. Description: Antimicrobial activity against wild type Leishmania donovani AG83 transfected with drug-resistant Leishmania donovani LdDR50 topoisomerase 1 F270L, N184S mutant in large subunit assessed as inhibition of parasite growth at 20 uM after 24 hrs by MTT assay. The following applies: AG83, 24 h. The class given is functional. The method, boiled down: (§2)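 WT promastigotes transfected by electroporation with mutant large-subunit (pXG-HYG, hygromycin selection) and/or small-subunit (pXG-GFP2+, G418 selection) topoisomerase I genes. Grown with DIM 1–20 μM for 24 h; MTT read-out, growth as % of optical density of untreated WT parasites.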

Experiment [3] deals with T2, DNA topoisomerase type IB small subunit (Leishmania donovani (strain BPK282A1)), E9B7X3 [N184S].
T2 sequence (whole entry): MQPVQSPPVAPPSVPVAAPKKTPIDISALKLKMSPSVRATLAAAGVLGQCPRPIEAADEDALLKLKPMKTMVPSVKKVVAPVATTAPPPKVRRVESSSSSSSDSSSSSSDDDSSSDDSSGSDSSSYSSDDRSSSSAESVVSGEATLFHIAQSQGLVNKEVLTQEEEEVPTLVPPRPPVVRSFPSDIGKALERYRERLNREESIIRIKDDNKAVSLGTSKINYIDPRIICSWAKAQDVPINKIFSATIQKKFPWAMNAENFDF
Description: Effect on recombinant drug-resistant Leishmania donovani LdDR50 topoisomerase 1b small subunit N184S mutant-mediated cleavage of 25-mer duplex oligonucleotide at 20 uM after 30 mins by PAGE analysis. The method, boiled down:
as §1

Experiment [4] can be described thus: Binding affinity to recombinant wild type Leishmania donovani AG83 topoisomerase 1b after 24 hrs by equilibrium dialysis method.
For experiment [5], the system named is T3, DNA topoisomerase I (Leishmania donovani (strain BPK282A1)), E9BRC0 [F270L].
T3 sequence (whole entry): T1 sequence (whole entry) with F270L, N430K
Description: Inhibition of recombinant drug-resistant Leishmania donovani LdDR50 topoisomerase 1b large subunit F270L mutant-mediated religation of 14-mer/25-mer suicide DNA substrate at 20 uM […] by PAGE analysis.

The subject of experiment [6] is Leishmania donovani. The experiment in a line: Antimicrobial activity against wild type Leishmania donovani AG83 transfected with drug-resistant Leishmania donovani LdDR50 topoisomerase 1 F270L, K430N mutant in large subunit and N184S mutant in small subunit assessed as inhibition of parasite growth at 20 uM after 24 hrs by MTT assay. The class given is functional, organism-based. The method, boiled down:
as §2
Background: Formazan colour is commonly taken as a measure of viable cells.

The subject of experiment [7] is T4, Leishmania donovani [N184S].
T4 sequence (whole entry): T2 sequence (whole entry)
Description: Inhibition of recombinant drug-resistant Leishmania donovani LdDR50 topoisomerase 1b wild type large subunit and small subunit N184S mutant-mediated relaxation of supercoiled pBluescript SK(+) DNA at up to 50 uM after 30 mins using ethidium bromide staining. The method, boiled down:
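Reconstituted recombinant enzyme (30 fmol) with 90 fmol supercoiled pBluescript SK(+) DNA (3:1 DNA:enzyme), 30 min at 37°C with DIM (1–50 μM for fully mutant enzyme; 10 μM for single-site mutants); 4% DMSO vehicle control. Products on 1% agarose, ethidium bromide (0.5 μg/ml) stained; supercoiled monomer band quantified.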

The subject of experiment [8] is Leishmania donovani. Description: Inhibition of recombinant wild type Leishmania donovani AG83 topoisomerase 1b-mediated relaxation of supercoiled pBluescript SK(+) DNA at 10 uM after 30 mins using ethidium bromide staining. The method, boiled down: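 Recombinant L and S subunits (E. coli, Ni-NTA then phosphocellulose) were reconstituted at a 1:1 molar ratio and dialysed 12 h at 4°C in 50 mM K-phosphate pH 7.5. Enzyme (30 fmol) acted on 90 fmol supercoiled pBS SK(+) for 30 min at 37°C, with DIM or 4% DMSO. Products ran on 1% agarose with ethidium bromide (0.5 μg/ml), and the supercoiled band was quantified.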

Experiment [9] deals with Leishmania donovani. The experiment in a line: Antimicrobial activity against wild type Leishmania donovani AG83 transfected with drug-resistant Leishmania donovani LdDR50 topoisomerase 1 K430N mutant in large subunit and N184S mutant in small subunit assessed as inhibition of parasite growth at 20 uM after 24 hrs by MTT assay. The following applies: AG83, 24 h. The class given is functional. The method in brief: as §2

Where a chain is given by its changes, count along the chain named. Activity calls are given as the source filed them. The calls are words filed in the database; no cut-off is given here.

For the compound `c1ccc2c(Cc3c[nH]c4ccccc34)c[nH]c2c1` [ARUNDINE], the outcome in experiment [1] and in experiment [3] was Active. The inhibition (in general, the relative decrease from the control value, in per cent) at 20 µM in [2] was 31%; in experiment [9], 86%. Moreover, the Kd (usually the constant that tells how readily two partners part at equilibrium) in experiment [4] was found to be 9.7 nM. Also, the inhibition entry in experiment [5] is “inactive”. For the same compound, the outcome in experiment [6] was inactive. The inhibition entry in experiment [7] and in experiment [8] was “Active” throughout.
